ChEMBL document CHEMBL4411310, “Identification of a novel DGKα inhibitor for XLP-1 therapy by virtual screening” (Eur J Med Chem, 2019)
Blank lines part the entries; values can stand above or below the compound they belong to. Calls of active or inactive are those of the source. The calls are words filed in the database; no cut-off is given here.

How the values were obtained:
[1] = molecular target: T1, Diacylglycerol kinase alpha (Homo sapiens, UniProt P23743); assay: Inhibition of OST-tagged DGKalpha (unknown origin) expressed in MDCK cell homogenates assessed as residual activity at 100 uM using DAG as substrate measured after 5 mins in presence of [gamma-32P]ATP by TLC analysis relative to control; assay type: cell-free
T1 sequence (P23743 whole entry): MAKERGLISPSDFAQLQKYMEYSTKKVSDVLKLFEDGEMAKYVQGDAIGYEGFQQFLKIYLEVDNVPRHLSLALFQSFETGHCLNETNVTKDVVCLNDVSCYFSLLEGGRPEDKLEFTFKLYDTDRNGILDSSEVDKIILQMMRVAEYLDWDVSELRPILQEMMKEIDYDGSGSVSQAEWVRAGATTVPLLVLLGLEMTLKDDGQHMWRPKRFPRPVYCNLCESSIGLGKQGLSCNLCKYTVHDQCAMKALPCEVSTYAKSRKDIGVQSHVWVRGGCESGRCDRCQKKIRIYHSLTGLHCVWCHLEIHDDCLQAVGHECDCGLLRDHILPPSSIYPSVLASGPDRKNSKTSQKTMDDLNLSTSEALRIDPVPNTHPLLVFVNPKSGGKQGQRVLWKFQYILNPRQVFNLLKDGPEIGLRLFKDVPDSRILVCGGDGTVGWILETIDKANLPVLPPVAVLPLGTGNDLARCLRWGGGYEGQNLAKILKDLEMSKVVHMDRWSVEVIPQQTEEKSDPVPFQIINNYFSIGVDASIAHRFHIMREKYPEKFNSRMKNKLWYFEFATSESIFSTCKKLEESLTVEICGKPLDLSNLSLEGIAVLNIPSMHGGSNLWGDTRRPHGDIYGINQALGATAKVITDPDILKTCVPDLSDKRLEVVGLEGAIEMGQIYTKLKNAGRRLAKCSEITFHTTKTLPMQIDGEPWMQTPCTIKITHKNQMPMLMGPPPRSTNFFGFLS

[2] = Solubility of the compound in DMSO; assay type: physicochemical
[3] = molecular target: T1, Diacylglycerol kinase alpha; assay: Inhibition of DGKalpha expressed in 293T cell homogenates at 100 uM using DAG as substrate measured after 5 mins in presence of [gamma-32P]ATP by TLC analysis relative to control
[4] = molecular target: Diacylglycerol kinase alpha (Sus scrofa, UniProt P20192); assay: Inhibition of pig FLAG3-tagged DGKalpha expressed in African green monkey COS7 cells using 1,2-dioleoyl-sn-glycerol as substrate measured after 30 mins by ADP-Glo luminescence assay
Sequence of Diacylglycerol kinase alpha (Sus scrofa, UniProt P20192) (P20192 whole entry): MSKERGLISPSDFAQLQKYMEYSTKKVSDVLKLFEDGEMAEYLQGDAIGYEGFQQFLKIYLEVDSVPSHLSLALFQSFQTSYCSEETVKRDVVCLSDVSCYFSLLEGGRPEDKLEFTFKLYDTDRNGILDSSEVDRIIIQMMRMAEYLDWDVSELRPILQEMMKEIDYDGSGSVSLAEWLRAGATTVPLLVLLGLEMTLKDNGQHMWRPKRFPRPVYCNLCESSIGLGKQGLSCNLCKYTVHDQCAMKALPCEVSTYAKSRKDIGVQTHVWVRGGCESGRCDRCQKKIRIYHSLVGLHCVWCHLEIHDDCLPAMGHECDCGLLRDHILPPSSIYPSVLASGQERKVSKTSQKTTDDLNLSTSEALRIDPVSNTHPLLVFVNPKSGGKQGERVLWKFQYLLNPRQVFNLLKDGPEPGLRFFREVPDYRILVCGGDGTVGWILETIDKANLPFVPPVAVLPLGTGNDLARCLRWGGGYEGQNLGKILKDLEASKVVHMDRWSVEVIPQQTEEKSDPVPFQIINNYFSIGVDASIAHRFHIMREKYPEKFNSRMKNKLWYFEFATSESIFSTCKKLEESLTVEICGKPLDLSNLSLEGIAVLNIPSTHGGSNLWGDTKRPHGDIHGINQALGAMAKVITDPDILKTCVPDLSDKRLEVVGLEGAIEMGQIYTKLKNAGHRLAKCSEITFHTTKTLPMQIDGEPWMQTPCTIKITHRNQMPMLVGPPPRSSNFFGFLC

[5] = molecular target: T1, Diacylglycerol kinase alpha; assay: Inhibition of OST-tagged DGKalpha (unknown origin) expressed in MDCK cell homogenates using DAG as substrate measured after 5 mins in presence of [gamma-32P]ATP by TLC analysis; assay type: cell-free
How it was run: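 Doxycycline-induced (1 μg/ml, 2 days) MDCK cells expressing OST-DGKα, homogenized in Hepes pH 8 buffer with EDTA, EGTA, vanadate and protease inhibitors. Initial velocity measured 5 min at 27 °C with saturating 1,2-dioleoyl-sn-glycerol and γ32P-ATP plus 25 μM unlabelled ATP and MgCl2. Stopped with HCl, lipids extracted, separated by TLC, radioactive phosphatidic acid quantified by imager. IC50 from 0.1–100 μM, ≥3 experiments, normalized fit.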

[6] = molecular target: Diacylglycerol kinase zeta (Homo sapiens) (UniProt Q13574); assay: Inhibition of DGKzeta (unknown origin) expressed in human 293T cells at 100 uM using DAG as substrate measured after 5 mins in presence of [gamma-32P]ATP by TLC analysis
Sequence of Diacylglycerol kinase zeta (Homo sapiens) (Q13574 whole entry): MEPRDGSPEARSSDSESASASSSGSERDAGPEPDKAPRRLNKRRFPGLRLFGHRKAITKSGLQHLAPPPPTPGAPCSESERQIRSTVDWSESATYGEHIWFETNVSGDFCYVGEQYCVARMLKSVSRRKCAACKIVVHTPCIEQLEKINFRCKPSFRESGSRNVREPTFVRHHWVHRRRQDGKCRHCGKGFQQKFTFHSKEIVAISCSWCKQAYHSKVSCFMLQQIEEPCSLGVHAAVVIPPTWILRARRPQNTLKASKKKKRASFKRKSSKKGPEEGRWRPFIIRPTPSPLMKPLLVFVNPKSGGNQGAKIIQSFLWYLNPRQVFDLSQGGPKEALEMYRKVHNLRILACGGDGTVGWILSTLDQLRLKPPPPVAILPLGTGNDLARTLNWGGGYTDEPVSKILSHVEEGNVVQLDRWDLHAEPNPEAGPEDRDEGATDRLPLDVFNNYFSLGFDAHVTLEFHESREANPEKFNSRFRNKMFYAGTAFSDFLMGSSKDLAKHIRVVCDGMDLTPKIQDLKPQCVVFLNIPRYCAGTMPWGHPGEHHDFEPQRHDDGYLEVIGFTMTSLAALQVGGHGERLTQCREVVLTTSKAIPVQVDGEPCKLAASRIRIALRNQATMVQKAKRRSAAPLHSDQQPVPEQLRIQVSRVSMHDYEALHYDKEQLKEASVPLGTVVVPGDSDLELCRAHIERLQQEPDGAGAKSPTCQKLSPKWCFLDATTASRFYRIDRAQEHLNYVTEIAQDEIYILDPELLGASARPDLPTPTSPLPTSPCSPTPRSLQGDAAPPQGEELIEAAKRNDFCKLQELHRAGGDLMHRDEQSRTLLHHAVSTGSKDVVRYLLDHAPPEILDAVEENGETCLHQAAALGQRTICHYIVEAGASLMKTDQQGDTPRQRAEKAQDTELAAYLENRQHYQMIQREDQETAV
How it was run: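 293T cells transiently transfected with the DGKζ plasmid or empty vector; homogenates collected 48 h later. Compound at 100 μM. Reaction run 5 min at 27 °C with saturating 1,2-dioleoyl-sn-glycerol, γ32P-ATP plus 25 μM unlabelled ATP, and MgCl2, at pH 8. Stopped with HCl, lipids extracted and separated by TLC, read by phosphorimaging. At least three experiments in triplicate.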

[7] = system: Serotonin (5-HT) receptor; assay: Antagonist activity at serotonin receptor in human PBMC assessed as inhibition of PMA-stimulated superoxide anion generation at 10 uM preincubated for 1 hr followed by PMA-stimulation and measured after 30 mins by spectrophotometric method; conditions: 0.5 h
Jurkat = assay: Cytotoxicity against human Jurkat cells assessed as reduction in cell viability at 1 uM after 24 hrs by trypan blue exclusion assay; assay type: cell-based
How it was run: (§1)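 SAP-shRNA or control-shRNA Jurkat cells, 0.5 × 10^5 cells/well in triplicate, in wells left uncoated or precoated for 24 h at 4 °C with anti-CD3 OKT3 (50 μg/ml) or PHA-P (50 μg/ml). Inhibitor at 1 μM or DMSO control for 24 h. Live cells counted by trypan blue exclusion; % cell loss versus untreated controls. At least three experiments.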

[8] = molecular target: T-cell receptor (Homo sapiens) (UniProt P04437+P01848+P04435+P03979); assay: Effect on TCR signaling in OKT3-induced human T-cells harboring SiRNA assessed as restoration of restimulation-induced cell death at 1 to 10 uM preincubated for 30 mins followed by OKT3 stimulation and measured 24 hrs post dose by propidium iodide staining based flow cytometry
How it was run: (§2)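 PBL from healthy donors, activated with anti-CD3/CD28 and then kept in IL-2. siRNA (SAP or control, 200 pmol) delivered by nucleofection, then 4 days in IL-2. 10^5 cells/well in triplicate; inhibitor (1, 5, 10 μM) added 30 min before OKT3 restimulation (1–500 ng/ml) for 24 h. PI staining, fixed 30 s flow acquisition; % cell loss.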

[9] = molecular target: T1, Diacylglycerol kinase alpha; assay: Inhibition of DGKalpha in PHA-induced human Jurkat cells harboring SAP ShRNA assessed as restoration of restimulation-induced cell death at 1 uM measured after 24 hrs by trypan blue exclusion method; assay type: cell-based; how it was run: as §1
[10] = molecular target: T1, Diacylglycerol kinase alpha; assay: Inhibition of DGKalpha in OKT3-induced human Jurkat cells harboring SAP ShRNA assessed as restoration of restimulation-induced cell death at 1 uM measured after 24 hrs by trypan blue exclusion method; assay type: cell-based; how it was run: as §1
[11] = molecular target: T1, Diacylglycerol kinase alpha; assay: Inhibition of DGKalpha in OKT3-induced human T cells harboring SAP SiRNA assessed as restoration of restimulation-induced cell death at >=5 uM preincubated for 30 mins followed by OKT3 stimulation and measured 24 hrs post dose by propidium iodide staining based flow cytometry; how it was run: as §2
[12] = molecular target: T1, Diacylglycerol kinase alpha; assay: Inhibition of DGKalpha in OKT3-induced human T cells harboring SAP siRNA assessed as restoration of TCR-induced NR4A1 upregulation at 10 uM after 4 hrs by RT-PCR analysis; assay type: cell-based
How it was run: (§3)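 Activated PBL transfected with SAP or control siRNA, 4 days in culture. Restimulated with OKT3 (10 μg/ml), with or without inhibitor at 10 μM. After 4 h, NR4A1 and NR4A3 measured by TaqMan qPCR normalised to GUSB. At least four independent experiments.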

[13] = molecular target: T1, Diacylglycerol kinase alpha; assay: Inhibition of DGKalpha in OKT3-induced human T cells harboring SAP SiRNA assessed as restoration of restimulation-induced cell death at 1 to 10 uM preincubated for 30 mins followed by OKT3 stimulation and measured 24 hrs post dose by propidium iodide staining based flow cytometry; how it was run: as §2
T-cell = assay: Cytotoxicity against human T cells assessed as cell death at 1 to 10 uM measured after 24 hrs propidium iodide staining based flow cytometry; how it was run: as §2
[14] = molecular target: T1, Diacylglycerol kinase alpha; assay: Inhibition of DGKalpha in OKT3-induced human T cells harboring SAP siRNA assessed as restoration of TCR-induced NR4A3 upregulation at 10 uM after 4 hrs by RT-PCR analysis; assay type: cell-based; how it was run: as §3
[15] = molecular target: T2, 5-hydroxytryptamine receptor 2C (Homo sapiens, UniProt P28335); assay: Binding affinity to 5HT2C receptor (unknown origin)
T2 sequence (P28335 whole entry): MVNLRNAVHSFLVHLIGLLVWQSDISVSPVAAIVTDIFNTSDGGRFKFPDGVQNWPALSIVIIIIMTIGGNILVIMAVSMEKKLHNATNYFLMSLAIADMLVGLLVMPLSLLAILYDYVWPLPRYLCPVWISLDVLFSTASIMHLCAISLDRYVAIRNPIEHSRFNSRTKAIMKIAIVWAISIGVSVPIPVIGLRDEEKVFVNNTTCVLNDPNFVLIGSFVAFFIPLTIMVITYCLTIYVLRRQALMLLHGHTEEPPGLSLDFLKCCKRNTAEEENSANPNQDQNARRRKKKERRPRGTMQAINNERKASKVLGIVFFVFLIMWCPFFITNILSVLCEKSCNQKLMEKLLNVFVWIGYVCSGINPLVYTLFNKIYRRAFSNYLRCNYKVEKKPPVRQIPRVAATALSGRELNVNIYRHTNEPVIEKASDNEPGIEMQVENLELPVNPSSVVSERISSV

[16] = molecular target: T1, Diacylglycerol kinase alpha; assay: Inhibition of DGKalpha in human erythrocytes using OAG as substrate preincubated for 1 min followed by OAG addition and measured after 8 mins in presence of [gamma-32P]ATP; assay type: cell-based
[17] = molecular target: Diacylglycerol kinase alpha (Rattus norvegicus, UniProt P51556); assay: Inhibition of rat FLAG-tagged DGKalpha expressed in HEK293T cells using DAG as substrate measured after 15 mins in presence of [gamma-32P]ATP by scintillation counting method
Sequence of Diacylglycerol kinase alpha (Rattus norvegicus, UniProt P51556) (P51556 whole entry): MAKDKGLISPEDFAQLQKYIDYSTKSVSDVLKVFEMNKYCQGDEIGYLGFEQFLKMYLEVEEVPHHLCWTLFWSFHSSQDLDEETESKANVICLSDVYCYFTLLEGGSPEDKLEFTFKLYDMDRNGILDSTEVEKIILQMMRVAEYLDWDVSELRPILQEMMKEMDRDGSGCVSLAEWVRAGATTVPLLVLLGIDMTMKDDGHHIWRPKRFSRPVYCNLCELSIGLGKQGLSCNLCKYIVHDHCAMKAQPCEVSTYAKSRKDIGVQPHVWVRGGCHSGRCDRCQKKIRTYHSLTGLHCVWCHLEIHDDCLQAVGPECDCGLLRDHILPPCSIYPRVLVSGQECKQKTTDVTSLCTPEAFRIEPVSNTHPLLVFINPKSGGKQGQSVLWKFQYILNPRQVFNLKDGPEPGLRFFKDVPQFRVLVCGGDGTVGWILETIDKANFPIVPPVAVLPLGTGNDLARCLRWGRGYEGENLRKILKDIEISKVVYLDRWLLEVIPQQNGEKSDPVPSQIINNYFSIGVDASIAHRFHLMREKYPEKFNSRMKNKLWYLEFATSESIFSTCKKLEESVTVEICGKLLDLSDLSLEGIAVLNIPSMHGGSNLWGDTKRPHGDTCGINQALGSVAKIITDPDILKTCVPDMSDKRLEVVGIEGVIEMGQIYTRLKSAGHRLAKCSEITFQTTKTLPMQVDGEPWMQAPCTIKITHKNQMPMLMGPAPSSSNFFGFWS

Activity [1]: 68%
Structure (SMILES): O=C1CC2(CCCC2)C(=O)N1CN1CCN(C(c2ccccc2)c2ccccc2)CC1

solubility [2]: Insoluble
Structure (SMILES): O=C(CN1CCC(n2nnc3ccccc32)CC1)N(C1CCCCC1)C1CCCCC1

Activity [1]: 50%
Structure (SMILES): O=C1C(=O)N(C2CCCC2)C(=O)N1CN1CCC(Cc2ccccc2)CC1

Structure (SMILES): O=c1c2ccccc2[nH]c(=S)n1CCN1CCC(=C(c2ccc(F)cc2)c2ccc(F)cc2)CC1 [DIACYLGLYCEROL KINASE INHIBITOR II]
inhibition [3]: 81%
IC50 [4]: 18 µM
IC50 [5]: 10.6 µM
Activity [1]: 28%
inhibition [6]: inactive

Activity [1]: 39%
Structure (SMILES): O=c1c2ccccc2[nH]c(=S)n1CCCN1CCN(c2cccc(Cl)c2)CC1

Structure (SMILES): O=C1/C(=C\C=C\c2ccco2)SC(=S)N1NS(=O)(=O)c1ccccc1
inhibition (INH) [7]: Not Active
Activity (Jurkat): Toxic
IC50 [4]: 0.6 µM
Activity [8]: Active
inhibition [9]: Active
inhibition [10]: Active
inhibition [11]: Active

Structure (SMILES): Cc1ccc2c(C(=O)CN3CCN(C(=O)c4ccco4)CC3)c(C)[nH]c2c1
inhibition (INH) [7]: Not Active
Activity (Jurkat): Non-Toxic
inhibition [3]: 93%
inhibition [12]: Active
inhibition [13]: Active
Activity (T-cell): Non-Toxic
IC50 [5]: 4.28 to 4.3 µM
Activity [8]: inactive
Activity [1]: 4%
inhibition [14]: Active
inhibition [6]: inactive
inhibition [9]: Active
inhibition [10]: Active

Structure (SMILES): Cc1nc2sccn2c(=O)c1CCN1CCC(=C(c2ccc(F)cc2)c2ccc(F)cc2)CC1 [RITANSERIN]
inhibition (INH) [7]: Active
Activity (Jurkat): Non-Toxic
inhibition [12]: Active
Ki [15]: 0.00071 µM
inhibition [13]: Active
Activity (T-cell): Non-Toxic
IC50 [5]: 16.7 µM
Activity [8]: inactive
Activity [1]: 17%
inhibition [9]: Active
inhibition [10]: Active

Activity [1]: 75%
Structure (SMILES): COc1ccccc1N1CCN(CCCNc2cc(=O)n(C)c(=O)n2C)CC1

Structure (SMILES): CC[C@H](C)[C@@H](OC(C)=O)[C@@H](C)C1=CC(=O)C2=C(O[C@]3(C)CC[C@H]4O[C@@H](C(C)(C)O)CC[C@]4(C)[C@H]3[C@@H]2O)C1=O [COCHLIOQUINONE A]
Ki [16]: 2.26 µM

Activity [1]: 49%
Structure (SMILES): O=c1c2ccccc2[nH]c(=S)n1CCN1CCN(Cc2ccccc2)CC1

Structure (SMILES): CCCCCCCC(=O)OCCOC(=O)CCCCCCC [ETHYLENE GLYCOL DIOCTANOATE]
Ki [16]: 58 µM

Activity [1]: 75%
Structure (SMILES): O=C(Cn1cnc2sccc2c1=O)N1CCN(C(c2ccccc2)c2ccccc2)CC1

Activity [1]: 62%
Structure (SMILES): O=C(CCCN1CCC(O)(c2ccc(Cl)cc2)CC1)c1ccc(F)cc1

Structure (SMILES): Cc1nc2n(c(=O)c1CCN1CCC(c3noc4cc(F)ccc34)CC1)CCCC2 [RISPERIDONE]
solubility [2]: Insoluble

Structure (SMILES): Cc1nc2sccn2c(=O)c1CCN1CCC(=C(c2ccccc2)c2ccc(F)cc2)CC1
IC50 [16]: 3.8 µM
inhibition [3]: 68%
IC50 [4]: 25 µM
IC50 [5]: 19.7 to 19.8 µM
Activity [1]: 27%
inhibition [6]: inactive
IC50 [17]: 20 µM

Activity [1]: 57%
Structure (SMILES): COc1ccccc1CCN1CCC(CN(C)C(=O)C2=CCCCC2)CC1

Structure (SMILES): O=C(Cc1cn2ccsc2n1)N1CCN(C(c2ccccc2)c2ccccc2)CC1
Activity [1]: 64%

Activity [1]: 72%
Structure (SMILES): O=C(CN1CCN(Cc2ccccc2)CC1)c1c[nH]c2ccccc12

inhibition (INH) [7]: Active
Structure (SMILES): O=C(c1ccc(F)cc1)C1CCN(CCn2c(=O)[nH]c3ccccc3c2=O)CC1 [KETANSERIN]
Activity (Jurkat): Non-Toxic
inhibition [13]: inactive
Activity (T-cell): Non-Toxic
Activity [8]: inactive
inhibition [9]: Active
inhibition [10]: Active

Activity [1]: 68%
Structure (SMILES): O=C(NCC(=O)N1CCN(C(c2ccccc2)c2ccccc2)CC1)c1ccco1

Structure (SMILES): C/C=C(\C)[C@@H](OC(C)=O)[C@@H](C)C1=CC(=O)C2=C(O[C@]3(C)CC[C@H]4O[C@@H](C(C)(C)O)CC[C@]4(C)[C@H]3[C@@H]2O)C1=O [STEMPHONE]
Ki [16]: 3.32 µM

Activity [1]: 67%
Structure (SMILES): COc1ccccc1OCCCN1CCN(C(=O)c2ccc(=O)[nH]n2)CC1
